In ChEMBL document CHEMBL2086227, “Synthesis and evaluation of anticonvulsant and antidepressant activities of 5-alkoxytetrazolo[1,5-c]thieno[2,3-e]pyrimidine derivatives” (Eur J Med Chem, 2012):
Activity calls are given as the source filed them. The rule behind the calls is not given here.

Columns and labels:
Mus musculus [1] = assay: Anticonvulsant activity in Kunming mouse assessed as protection against maximal electroshock-induced seizure at 30 mg/kg, ip; format: functional, organism-based; set-up: dose 30 mg/kg
How it was run: (§1)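 Mice held on a 12-h light/dark cycle at 23 ± 2 °C with free food and water. Compounds were given ip as suspensions in aqueous Tween 80 (3% v/v, 0.9% NaCl) at 0.05 mL/20 g body weight. The maximal electroshock test was scored as number of animals protected over number tested.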

Mus musculus [2] = assay: Anticonvulsant activity in Kunming mouse assessed as protection against maximal electroshock-induced seizure at 100 mg/kg, ip; format: functional, organism-based; set-up: dose 100 mg/kg; how it was run: as §1
Mus musculus [3] = assay: Anticonvulsant activity in Kunming mouse assessed as protection against maximal electroshock-induced seizure at 300 mg/kg, ip; format: functional, organism-based; set-up: dose 300 mg/kg; how it was run: as §1
Mus musculus [4] = assay: Antidepressant activity in Kunming mouse assessed as decrease in immobility time at 100 mg/kg, ip measured for last 4 mins of 6 mins test after 30 mins post dose by forced swimming test relative to control; format: functional; set-up: scale not given: the % may be the effect or the level left; conditions: route intraperitoneal
How it was run: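 Mice were dosed ip with compounds at 100 mg/kg, suspended in 3% Tween 80 in 0.9% NaCl (0.05 mL/20 g); controls got 3% aqueous Tween 80. After 30 min each mouse was placed in a water-filled cylinder (water depth 10 cm, 23–25 °C) for 6 min. Upright floating with only slight movements was scored as immobility, timed over the last 4 min. Mean ± S.E.M., n = 8.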

Mus musculus [5] = assay: Toxicity in Kunming mouse assessed as increase in locomotor activity at 100 mg/kg, ip administered 60 mins prior to test measured for 3 mins by open-field test; format: organism-based; set-up: dose 100 mg/kg, route intraperitoneal; conditions: in vivo, 0.05 h
How it was run: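 Open-field exploratory activity was recorded for 3 min, starting 60 min after ip dosing in 3% Tween 80/0.9% NaCl vehicle. Counts were taken for locomotion (line crossings), rearing (standing on hind legs) and grooming, and compared with a vehicle control group.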

Row | Compound | Activity (Mus musculus [1]) | Activity (Mus musculus [2]) | Activity (Mus musculus [3]) | Activity (Mus musculus [4]) | Activity (Mus musculus [5])
1 | c1cnc2c(Oc3nc4ccsc4c4nnnn34)cccc2c1 | inactive | inactive | inactive | 23.62% | 
2 | Clc1ccc(Oc2nc3ccsc3c3nnnn23)cc1 | inactive | inactive | inactive | 35.63% | 
3 | CNCCC(Oc1ccc(C(F)(F)F)cc1)c1ccccc1 (stereo not drawn) [FLUOXETINE] |  |  |  | 58.09% | 
4 | Fc1cccc(Oc2nc3ccsc3c3nnnn23)c1 | inactive | inactive | inactive | 25.73% | 
5 | Clc1ccc(Oc2nc3ccsc3c3nnnn23)c(Cl)c1 | inactive | inactive | inactive | 51.62% | Non-toxic
6 | COc1ccc(Oc2nc3ccsc3c3nnnn23)cc1 | inactive | inactive | inactive | 46.18% | 
7 | c1ccc(Oc2nc3ccsc3c3nnnn23)cc1 | inactive | inactive |  | 26.46% | 
8 | COc1ccccc1Oc1nc2ccsc2c2nnnn12 | inactive | inactive | inactive | 26.05% | 
9 | c1ccc2c(Oc3nc4ccsc4c4nnnn34)cccc2c1 | inactive | inactive | inactive | 9.25% | 
10 | COc1cccc(Oc2nc3ccsc3c3nnnn23)c1 | inactive | inactive | inactive | 37.41% | 
11 | Cc1cccc(Oc2nc3ccsc3c3nnnn23)c1 | inactive | inactive | inactive | 39.04% | 
12 | Cc1ccccc1Oc1nc2ccsc2c2nnnn12 | inactive | inactive | inactive | 36.44% | 
13 | Clc1ccccc1Oc1nc2ccsc2c2nnnn12 | inactive | inactive | inactive | 40.17% | 
14 | Brc1ccc(Oc2nc3ccsc3c3nnnn23)cc1 | inactive |  | Active | 10.06% | 
15 | FC(F)(F)c1ccc(Oc2nc3ccsc3c3nnnn23)cc1 | inactive | inactive | inactive | 25.16% | 
16 | Fc1ccc(Oc2nc3ccsc3c3nnnn23)cc1 | inactive | inactive | inactive | 18.18% | 
17 | Cc1ccc(Oc2nc3ccsc3c3nnnn23)cc1 | inactive | inactive | inactive | 36.6% | 
18 | Nc1ccccc1Oc1nc2ccsc2c2nnnn12 | inactive |  | Active | 22.8% | 
19 | Fc1ccccc1Oc1nc2ccsc2c2nnnn12 | inactive | inactive | inactive | 9.33% | 
20 | Clc1cccc(Oc2nc3ccsc3c3nnnn23)c1 | inactive | inactive | inactive | 15.42% | 
21 | Nc1cccc(Oc2nc3ccsc3c3nnnn23)c1 | inactive | inactive |  | 27.59% | 
